Consider 15 molecules from ChEMBL document CHEMBL1146028, “Dibasic non-imidazole histamine H3 receptor antagonists with a rigid biphenyl scaffold” (Bioorg Med Chem Lett, 2006).

A word on the Ki: it is a measure of affinity in units of concentration, obtained from inhibition or displacement. Lower therefore signals a stronger hold on the target. As usually defined, the pKb is the negative decadic logarithm of the Kb, by convention in mol/L. What is called inhibition is the relative decrease from the control value, in per cent. Read a high inhibition as a response far below the control.

Assay [1] addresses Histamine H3 receptor (Cavia porcellus) (UniProt Q9JI35). The assay is described as follows: Activity at histamine H3 receptor assessed as RAMHA-induced inhibition of electrically-stimulated guinea pig isolated ileum. Type of assay: functional, tissue-based. To be noted: filed as antagonist.
The target in assay [2] is Histamine H2 receptor (Cavia porcellus) (UniProt P47747). The assay is described as follows: Activity at histamine H2 receptor in isolated guinea pig atrium up to 10 uM. To be noted: Cardiac atrium. Type of assay: functional, tissue-based.
Assay [3] has as its target T1, Histamine H3 receptor (Homo sapiens, UniProt Q9Y5N1). The assay is described as follows: Displacement of [3H]RAMHA from human histamine H3 receptor transfected in SK-N-MC cells. In kind it is cell-based. A digest of the protocol:
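Membranes from SK-N-MC cells stably expressing human H3 receptor, incubated 60 min at room temperature with 0.5 nM [3H](R)-α-methylhistamine in 50 mM Tris–HCl/5 mM EDTA, pH 7.4; compounds 0.01 nM–10 µM. Filtration, two ice-cold washes, scintillation counting. Non-specific binding: 10 µM histamine. IC50 estimated from displacement curves.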
(Loss of bound radioactivity is the signal in a displacement assay; it reports binding, not function.)

The target of assay [4] is Histamine H1 receptor (Cavia porcellus) (UniProt P31389). The assay is described as follows: Activity at histamine H1 receptor in isolated guinea pig ileum up to 10 uM. In kind it is functional, tissue-based.
Assay [5] addresses Histamine H3 receptor (Rattus norvegicus, UniProt Q9QYN8). The assay is described as follows: Displacement of [3H]RAMHA from histamine H3 receptor in rat brain membranes. Type of assay: cell membranes. In a few lines: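 Rat cerebral cortex membranes incubated 60 min at room temperature with 0.5 nM [3H](R)-α-methylhistamine in 50 mM Tris–HCl/0.5 mM EDTA/50 mM NaCl, pH 7.4; compounds 0.01 nM–10 µM. Rapid filtration, two ice-cold buffer washes, scintillation counting. Non-specific binding: 10 µM thioperamide. IC50 from displacement curves; mean of three experiments.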

For assay [6], the target named is T1, Histamine H3 receptor. Nature of the assay: Antagonist activity against histamine H3 receptor assessed as beta galactosidase reporter gene transactivation in SK-N-MC cells. Type of assay: functional, cell-based. In a few lines: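 SK-N-MC cells expressing human H3 receptor; compounds (0.1 nM–10 µM) added to media, 5 min later forskolin (5 µM) and cumulative (R)-α-methylhistamine (0.1 nM–1 µM). After 6 h at 37 °C, cells lysed (0.5% Triton, 40 mM β-mercaptoethanol); read-out by absorbance 570 nm after overnight incubation at 20 °C.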
On the technique in general: Reporter assays use an easily measured gene product as a stand-in for the process of interest.

Assay [7] addresses T2, Acetylcholinesterase (Rattus norvegicus) (UniProt P37136).
T2 sequence (whole entry): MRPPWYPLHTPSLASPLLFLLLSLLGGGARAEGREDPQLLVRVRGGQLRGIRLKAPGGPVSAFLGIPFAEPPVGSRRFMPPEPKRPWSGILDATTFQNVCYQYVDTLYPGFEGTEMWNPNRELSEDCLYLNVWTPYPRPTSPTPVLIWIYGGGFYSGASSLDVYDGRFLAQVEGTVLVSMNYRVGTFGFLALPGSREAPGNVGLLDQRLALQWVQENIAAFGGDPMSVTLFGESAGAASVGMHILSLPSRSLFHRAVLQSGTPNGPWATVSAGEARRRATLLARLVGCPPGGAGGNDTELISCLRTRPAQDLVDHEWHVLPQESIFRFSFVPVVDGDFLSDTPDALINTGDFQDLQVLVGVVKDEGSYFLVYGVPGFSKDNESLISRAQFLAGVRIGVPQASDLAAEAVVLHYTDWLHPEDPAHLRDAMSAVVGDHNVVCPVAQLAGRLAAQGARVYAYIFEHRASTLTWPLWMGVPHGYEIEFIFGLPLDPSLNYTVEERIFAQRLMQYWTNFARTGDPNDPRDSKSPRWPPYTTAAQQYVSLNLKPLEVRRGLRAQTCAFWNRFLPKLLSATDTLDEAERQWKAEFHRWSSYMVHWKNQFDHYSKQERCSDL
Nature of the assay: Inhibition of AChE in rat brain at 10 uM. Type of assay: tissue-based.

The source made the active and inactive calls. The rule behind the calls is not given here.

Histamine H2 receptor (Cavia porcellus), sequence (P47747 whole entry): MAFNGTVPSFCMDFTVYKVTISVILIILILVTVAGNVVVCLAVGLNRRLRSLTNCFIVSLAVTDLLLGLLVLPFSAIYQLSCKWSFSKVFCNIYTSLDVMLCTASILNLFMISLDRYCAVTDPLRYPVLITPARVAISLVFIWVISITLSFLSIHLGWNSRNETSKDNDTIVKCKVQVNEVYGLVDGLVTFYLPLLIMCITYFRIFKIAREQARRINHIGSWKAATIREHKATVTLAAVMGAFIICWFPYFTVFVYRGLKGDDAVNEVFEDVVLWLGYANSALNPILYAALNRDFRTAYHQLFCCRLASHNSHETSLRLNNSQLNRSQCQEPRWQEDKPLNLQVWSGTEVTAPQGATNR
Histamine H1 receptor (Cavia porcellus), sequence (P31389 whole entry): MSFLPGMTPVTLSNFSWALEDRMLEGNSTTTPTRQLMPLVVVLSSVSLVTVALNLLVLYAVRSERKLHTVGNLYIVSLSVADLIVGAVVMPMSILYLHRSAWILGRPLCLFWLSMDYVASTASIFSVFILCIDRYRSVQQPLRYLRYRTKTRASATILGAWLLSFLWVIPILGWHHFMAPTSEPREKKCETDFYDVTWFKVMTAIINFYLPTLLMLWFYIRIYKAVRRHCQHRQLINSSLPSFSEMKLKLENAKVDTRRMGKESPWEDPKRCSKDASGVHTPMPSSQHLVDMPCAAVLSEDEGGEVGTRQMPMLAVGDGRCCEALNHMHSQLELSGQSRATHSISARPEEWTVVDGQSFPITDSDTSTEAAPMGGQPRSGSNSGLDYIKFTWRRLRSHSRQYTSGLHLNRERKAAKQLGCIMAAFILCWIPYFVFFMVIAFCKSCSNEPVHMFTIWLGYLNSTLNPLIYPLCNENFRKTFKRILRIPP
Histamine H3 receptor (Cavia porcellus), sequence (Q9JI35 whole entry): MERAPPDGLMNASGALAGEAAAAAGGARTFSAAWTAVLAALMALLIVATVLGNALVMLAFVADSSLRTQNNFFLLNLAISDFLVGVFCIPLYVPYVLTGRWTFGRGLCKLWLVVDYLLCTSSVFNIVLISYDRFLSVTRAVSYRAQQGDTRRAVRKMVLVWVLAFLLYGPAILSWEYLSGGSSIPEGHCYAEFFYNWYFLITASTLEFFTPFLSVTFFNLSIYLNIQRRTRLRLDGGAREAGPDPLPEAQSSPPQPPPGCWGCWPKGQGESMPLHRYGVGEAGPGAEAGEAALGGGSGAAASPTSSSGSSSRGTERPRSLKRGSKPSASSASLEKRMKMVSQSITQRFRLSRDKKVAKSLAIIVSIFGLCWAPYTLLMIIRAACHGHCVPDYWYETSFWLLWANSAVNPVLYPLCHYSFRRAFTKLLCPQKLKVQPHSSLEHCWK
T1 sequence (Q9Y5N1 whole entry): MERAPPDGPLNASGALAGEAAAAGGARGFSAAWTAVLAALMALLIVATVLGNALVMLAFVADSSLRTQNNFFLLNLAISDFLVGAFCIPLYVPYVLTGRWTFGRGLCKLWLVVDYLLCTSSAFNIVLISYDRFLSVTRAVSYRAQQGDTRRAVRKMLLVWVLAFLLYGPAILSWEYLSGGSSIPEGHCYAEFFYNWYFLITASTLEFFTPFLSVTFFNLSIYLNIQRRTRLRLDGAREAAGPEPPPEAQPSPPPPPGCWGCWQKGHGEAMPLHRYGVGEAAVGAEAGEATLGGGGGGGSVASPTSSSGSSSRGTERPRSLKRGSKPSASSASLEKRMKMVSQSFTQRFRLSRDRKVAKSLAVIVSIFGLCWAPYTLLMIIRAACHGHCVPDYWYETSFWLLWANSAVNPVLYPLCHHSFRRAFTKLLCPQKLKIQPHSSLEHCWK
Histamine H3 receptor (Rattus norvegicus, UniProt Q9QYN8), sequence (Q9QYN8 whole entry): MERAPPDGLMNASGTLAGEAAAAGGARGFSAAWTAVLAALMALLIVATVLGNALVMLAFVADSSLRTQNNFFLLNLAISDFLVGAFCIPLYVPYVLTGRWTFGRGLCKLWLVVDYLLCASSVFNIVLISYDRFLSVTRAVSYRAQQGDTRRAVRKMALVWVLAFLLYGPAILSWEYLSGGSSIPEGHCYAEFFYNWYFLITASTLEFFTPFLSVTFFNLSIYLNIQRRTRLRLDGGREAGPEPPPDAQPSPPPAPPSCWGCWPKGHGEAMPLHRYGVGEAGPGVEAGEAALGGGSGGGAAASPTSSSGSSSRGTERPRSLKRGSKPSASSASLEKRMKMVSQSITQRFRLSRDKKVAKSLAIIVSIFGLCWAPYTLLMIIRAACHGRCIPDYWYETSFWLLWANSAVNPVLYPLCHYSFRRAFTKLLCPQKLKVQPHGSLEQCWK

On to `CN(C)Cc1ccc(-c2ccc(CN(C)C)cc2)cc1`, for which, in assay [1], the Activity entry is “Antagonist”. In addition, the outcome in assay [2] and in assay [4] was inactive. The Ki was 1.86 nM at Histamine H3 receptor [3] and 6.61 nM on Histamine H3 receptor [5].
As for `CCCCCNCc1ccc(-c2ccc(CNCCCCC)cc2)cc1`, the Activity entry in assay [1] was “Antagonist”. Further, the result in assay [2] and in assay [4] was inactive. Moreover, the Ki at Histamine H3 receptor [3] was 759 nM; at Histamine H3 receptor [5], 3310 nM.
Turning to `c1cc(-c2ccc(CN3CCOCC3)cc2)ccc1CN1CCOCC1`, the Activity entry in assay [1] was “Antagonist”. The outcome in assay [2] and in assay [4] was inactive. For the same molecule, the results for the Ki at Histamine H3 receptor [3] and at Histamine H3 receptor [5] were 12.3 nM and 81.3 nM, respectively.
As to `c1cc(-c2ccc(CN3CCCCC3)cc2)ccc1CN1CCCCC1`, in assay [1], the Activity entry was “Antagonist”. The result in assay [2] and in assay [4] was inactive. Moreover, the values for the Ki on Histamine H3 receptor [3] and at Histamine H3 receptor [5] were 0.339 nM and 1.2 nM, respectively. For the same molecule, the pKb at Histamine H3 receptor [6] stood at 8.77.
On to `c1cc(CN2CCCCC2)ccc1CN1CCCCC1`, for which the Activity result in assay [1] was “Antagonist”. The outcome in assay [2] and in assay [4] was inactive. For the same molecule, the Ki was 1230 nM at Histamine H3 receptor [3] and 4070 nM on Histamine H3 receptor [5].
For `c1cc(-c2ccc(CN3CCCCC3)cc2)ccc1CNC1CCCCC1`, the Activity result in assay [1] is “Antagonist”. The result in assay [2] and in assay [4] was inactive. In assay [7], this molecule displayed an inhibition of 50%. The Ki is 1.7 nM at Histamine H3 receptor [3] and 9.12 nM at Histamine H3 receptor [5].
As for `CC1CCN(Cc2ccc(-c3ccc(CN4CCC(C)CC4)cc3)cc2)CC1`, the Activity entry in assay [1] was “Antagonist”. For the same molecule, the result in assay [2] and in assay [4] was inactive. Besides, the inhibition in assay [7] turned out to be 50%. The Ki at Histamine H3 receptor [3] is 6.17 nM; on Histamine H3 receptor [5] it was 15.1 nM.
For the molecule `NCc1ccc(-c2ccc(CN)cc2)cc1`, the Activity entry in assay [1] is “Antagonist”. The result in assay [2] and in assay [4] was inactive. Besides, the values for the Ki on Histamine H3 receptor [3] and on Histamine H3 receptor [5] were 4470 nM and 8710 nM, respectively.
Take `c1cc(-c2ccc(CCN3CCCCC3)cc2)ccc1CCN1CCCCC1`: the Activity result in assay [1] is “Antagonist”. Also, the result in assay [2] and in assay [4] was inactive. Further, the figures for the Ki on Histamine H3 receptor [3] and on Histamine H3 receptor [5] were 1.17 nM and 3.98 nM, respectively.
As to `CN(Cc1ccc(-c2ccc(CN(C)C3CCCCC3)cc2)cc1)C1CCCCC1`, in assay [1], the Activity entry was “Antagonist”. Besides, the result in assay [2] and in assay [4] was inactive. Also, the Ki at Histamine H3 receptor [3] was 37.2 nM; on Histamine H3 receptor [5] it was 214 nM.
In the case of `c1cc(-c2ccc(CNC3CCCCC3)cc2)ccc1CNC1CCCCC1`, the Activity entry in assay [1] was “Antagonist”. Besides, the outcome in assay [2] and in assay [4] was inactive. For the same molecule, the Ki on Histamine H3 receptor [3] was 562 nM; on Histamine H3 receptor [5], 2090 nM.
`CC(=O)N1CCN(Cc2ccc(-c3ccc(CN4CCCCC4)cc3)cc2)CC1`: the Activity entry in assay [1] is “Antagonist”. The result in assay [2] and in assay [4] was inactive. In addition, the inhibitory constant (Ki) on Histamine H3 receptor [3] is 6.31 nM; at Histamine H3 receptor [5], 46.8 nM.
As for `CC(=O)N1CCN(Cc2ccc(-c3ccc(CN4CCN(C(C)=O)CC4)cc3)cc2)CC1`, in assay [1], the Activity result is “Antagonist”. Also, the outcome in assay [2] and in assay [4] was inactive. For the same molecule, the Ki on Histamine H3 receptor [3] was 1410 nM; on Histamine H3 receptor [5], 3890 nM.
For the molecule `O=C1CCCCN1Cc1ccc(-c2ccc(CN3CCCCC3)cc2)cc1`, the Activity entry in assay [1] was “Antagonist”. Further, the result in assay [2] and in assay [4] was inactive. In addition, the Ki on Histamine H3 receptor [3] was 46.8 nM; at Histamine H3 receptor [5] it was 115 nM.
For the molecule `CC1CC(C)CN(Cc2ccc(-c3ccc(CN4CC(C)CC(C)C4)cc3)cc2)C1` (stereo not drawn), the Activity entry in assay [1] was “Antagonist”. Besides, the result in assay [2] and in assay [4] was inactive. Moreover, the Ki is 398 nM at Histamine H3 receptor [3] and 676 nM on Histamine H3 receptor [5].
